How the values were obtained:
A-431 = test: Antiproliferative activity against human A431 cells incubated for 72 hrs by MTT assay; assay type: functional, cell-based; details: A-431, 72 h
[1] = target: T1, Epidermal growth factor receptor (Homo sapiens, UniProt P00533); assay type: cell-based, Sf9
NCI-H1975 [2] = test: Antiproliferative activity against human NCI-H1975 cells incubated for 72 hrs by MTT assay; assay type: functional, cell-based; details: NCI-H1975, 72 h
[3] = Antiproliferative activity against NHBE cells incubated for 72 hrs by MTT assay; assay type: ADME, cell-based; details: Homo sapiens
HCC827 = test: Antiproliferative activity against human HCC827 cells incubated for 72 hrs by MTT assay; assay type: functional, cell-based; details: HCC827, 72 h
[4] = target: Epidermal growth factor receptor (Homo sapiens, UniProt P00533, L858R/T790M); test: biochemical; assay type: cell-based, Sf9
Epidermal growth factor receptor (Homo sapiens, UniProt P00533, L858R/T790M), sequence (P00533 25-1210 T790M/L858R limits assumed): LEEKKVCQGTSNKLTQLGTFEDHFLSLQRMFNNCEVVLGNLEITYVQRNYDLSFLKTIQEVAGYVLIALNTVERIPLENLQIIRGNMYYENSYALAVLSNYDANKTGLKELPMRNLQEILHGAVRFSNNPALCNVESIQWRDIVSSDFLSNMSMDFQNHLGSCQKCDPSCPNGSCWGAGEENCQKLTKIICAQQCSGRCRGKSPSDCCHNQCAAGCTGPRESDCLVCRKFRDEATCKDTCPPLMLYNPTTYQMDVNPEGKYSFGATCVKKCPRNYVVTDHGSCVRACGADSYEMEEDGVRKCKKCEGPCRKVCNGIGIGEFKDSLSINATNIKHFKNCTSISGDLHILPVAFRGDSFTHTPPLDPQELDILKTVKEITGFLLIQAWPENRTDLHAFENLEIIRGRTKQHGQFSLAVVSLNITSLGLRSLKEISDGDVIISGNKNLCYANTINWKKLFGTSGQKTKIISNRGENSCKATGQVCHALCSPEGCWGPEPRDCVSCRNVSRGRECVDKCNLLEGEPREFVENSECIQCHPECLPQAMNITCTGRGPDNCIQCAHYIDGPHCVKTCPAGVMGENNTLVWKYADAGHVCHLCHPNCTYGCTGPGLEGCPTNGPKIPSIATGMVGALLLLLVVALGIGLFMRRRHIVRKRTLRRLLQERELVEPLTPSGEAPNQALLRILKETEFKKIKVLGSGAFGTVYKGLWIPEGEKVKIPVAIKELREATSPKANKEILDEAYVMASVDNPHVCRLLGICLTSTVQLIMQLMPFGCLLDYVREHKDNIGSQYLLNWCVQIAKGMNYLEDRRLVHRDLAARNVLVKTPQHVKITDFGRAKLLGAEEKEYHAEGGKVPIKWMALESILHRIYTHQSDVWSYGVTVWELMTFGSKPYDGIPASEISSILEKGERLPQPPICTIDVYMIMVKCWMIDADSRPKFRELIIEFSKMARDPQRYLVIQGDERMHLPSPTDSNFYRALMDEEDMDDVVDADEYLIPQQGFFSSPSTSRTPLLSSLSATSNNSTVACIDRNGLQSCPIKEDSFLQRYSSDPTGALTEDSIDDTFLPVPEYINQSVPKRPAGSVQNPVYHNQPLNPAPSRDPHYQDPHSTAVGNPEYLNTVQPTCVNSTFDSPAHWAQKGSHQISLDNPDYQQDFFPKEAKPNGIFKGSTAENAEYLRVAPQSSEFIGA

A549 = test: Antiproliferative activity against human A549 cells incubated for 72 hrs by MTT assay; assay type: functional, cell-based; details: A549, 72 h
NCI-H1975 [5] = test: Antitumor activity against human NCI-H1975 cells xenografted in STOCK-Foxn1nu/Nju nude mouse assessed as inhibition of tumor growth at 50 mg/kg/day, po qd for 14 days relative to untreated control; assay type: functional; details: 336 h, read-out: TGI
Method in brief: (§1)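 Nude mice (STOCK-Foxn1nu/Nju, 5–6 weeks, 20–25 g) were given s.c. 3×10⁶ H1975 cells in 0.1 mL PBS in the right oxter. Dosing began three days after implant, with random allocation to groups. Doses were 10, 20 or 50 mg/kg, oral, once daily for 14 days; vehicle controls got oral 25% PEG-400. Tumor volume was taken as A×B²/2 from perpendicular diameters. Tumors were excised and weighed at the end. n = 5, mean ±SD.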

NCI-H1975 [6] = test: Antitumor activity against human NCI-H1975 cells xenografted in STOCK-Foxn1nu/Nju nude mouse assessed as inhibition of tumor growth at 20 mg/kg/day, po qd for 14 days relative to untreated control; assay type: functional; details: 336 h, read-out: TGI
Method in brief: (§2)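 Female/male unstated; 5–6-week-old nude mice (20–25 g) implanted subcutaneously in the right oxter with 3×10⁶ H1975 cells in 0.1 mL PBS. After 3 days, mice were randomised into groups and dosed orally once daily for 14 days at 10, 20 or 50 mg/kg; controls received oral 25% PEG-400. Tumour volume was taken as A×B²/2. Body weight and mortality were monitored. Tumours were weighed at sacrifice. n = 5.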

[7] = tested on: Epidermal growth factor receptor (Homo sapiens), P00533 [L858R,T790M]; test: Inhibition of EGFR L858R/T790M mutant phosphorylation in human NCI-H1975 cells assessed as reduction in AKT phosphorylation at 0.2 to 5 uM by Western blotting assay; assay type: cell-based
Epidermal growth factor receptor (Homo sapiens), P00533 [L858R,T790M], sequence (P00533 whole entry T790M/L858R, looked up): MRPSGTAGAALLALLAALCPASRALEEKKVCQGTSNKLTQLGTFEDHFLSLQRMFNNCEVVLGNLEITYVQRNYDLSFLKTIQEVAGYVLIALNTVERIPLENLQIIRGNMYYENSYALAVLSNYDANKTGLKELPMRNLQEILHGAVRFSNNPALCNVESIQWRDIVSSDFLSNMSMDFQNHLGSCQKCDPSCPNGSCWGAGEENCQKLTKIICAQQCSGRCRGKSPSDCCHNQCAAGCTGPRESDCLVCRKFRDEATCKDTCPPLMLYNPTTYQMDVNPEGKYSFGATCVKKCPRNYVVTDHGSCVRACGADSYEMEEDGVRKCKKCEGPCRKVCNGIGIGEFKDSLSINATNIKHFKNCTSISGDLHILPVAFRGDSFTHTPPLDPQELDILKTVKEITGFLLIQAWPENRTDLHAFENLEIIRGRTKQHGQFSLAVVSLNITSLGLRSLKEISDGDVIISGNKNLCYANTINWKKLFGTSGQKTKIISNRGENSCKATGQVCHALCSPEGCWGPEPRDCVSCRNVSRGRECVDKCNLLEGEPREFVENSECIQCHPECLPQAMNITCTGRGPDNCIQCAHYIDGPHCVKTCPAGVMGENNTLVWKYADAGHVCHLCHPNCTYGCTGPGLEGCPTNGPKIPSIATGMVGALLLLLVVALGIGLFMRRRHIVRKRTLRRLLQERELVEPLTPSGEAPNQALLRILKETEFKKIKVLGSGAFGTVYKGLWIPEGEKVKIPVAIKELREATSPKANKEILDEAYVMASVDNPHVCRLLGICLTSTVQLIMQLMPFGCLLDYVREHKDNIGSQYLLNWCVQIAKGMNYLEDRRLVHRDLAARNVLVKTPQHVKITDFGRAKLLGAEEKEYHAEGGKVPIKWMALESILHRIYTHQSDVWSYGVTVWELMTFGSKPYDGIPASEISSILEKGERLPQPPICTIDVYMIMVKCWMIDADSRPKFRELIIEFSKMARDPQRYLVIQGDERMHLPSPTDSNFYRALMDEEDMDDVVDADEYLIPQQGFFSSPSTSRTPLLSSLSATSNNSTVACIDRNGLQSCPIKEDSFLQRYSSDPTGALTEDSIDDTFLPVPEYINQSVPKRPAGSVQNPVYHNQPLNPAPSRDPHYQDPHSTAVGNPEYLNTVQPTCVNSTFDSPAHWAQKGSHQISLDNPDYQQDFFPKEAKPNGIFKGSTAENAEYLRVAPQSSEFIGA
Method in brief: (§3)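 H1975 and A431 cells were treated and then lysed. Lysates were cleared at 12,000 g, 15 min, 4 °C. 50 µg protein was run on 8–12% SDS-PAGE and transferred to PVDF. Membranes were blocked in 5% skim milk, then probed for EGFR, p-EGFR, AKT, p-AKT, ERK, p-ERK and actin. Detection was by ECL. Band IOD was normalized to actin.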

[8] = target: T1, Epidermal growth factor receptor; test: Inhibition of wild type EGFR phosphorylation in human A431 cells assessed as reduction in ERK phosphorylation at 0.2 to 5 uM by Western blotting assay; assay type: cell-based; method in brief: as §3
[9] = tested on: Epidermal growth factor receptor (Homo sapiens), P00533 [L858R,T790M]; test: Inhibition of EGFR L858R/T790M mutant phosphorylation in human NCI-H1975 cells at 5 uM by Western blotting assay; assay type: cell-based; method in brief: as §3
NCI-H1975 [10] = test: Antitumor activity against human NCI-H1975 cells xenografted in STOCK-Foxn1nu/Nju nude mouse assessed as inhibition of tumor growth at 10 mg/kg/day, po qd for 14 days relative to untreated control; assay type: functional; details: 336 h, read-out: TGI; method in brief: as §1
Mus musculus [11] = test: Toxicity in human NCI-H1975 cells xenografted STOCK-Foxn1nu/Nju nude mouse assessed as mouse mortality 10 to 50 mg/kg/day, po qd for 14 days relative to untreated control; assay type: organism-based; details: in vivo, 336 h; method in brief: as §2
[12] = target: T1, Epidermal growth factor receptor; test: Inhibition of wild type EGFR phosphorylation in human A431 cells at 0.2 to 5 uM by Western blotting assay; assay type: cell-based; method in brief: as §3
[13] = target: T1, Epidermal growth factor receptor; test: Inhibition of wild type EGFR phosphorylation in human A431 cells assessed as reduction in AKT phosphorylation at 0.2 to 5 uM by Western blotting assay; assay type: cell-based; method in brief: as §3
NCI-H1975 [14] = test: Antitumor activity against human NCI-H1975 cells xenografted in STOCK-Foxn1nu/Nju nude mouse assessed as inhibition of tumor growth at 10 to 50 mg/kg/day, po qd for 14 days relative to untreated control; assay type: functional, organism-based; method in brief: as §1
[15] = tested on: Epidermal growth factor receptor (Homo sapiens), P00533 [L858R,T790M]; test: Inhibition of EGFR L858R/T790M mutant phosphorylation in human NCI-H1975 cells assessed as reduction in ERK phosphorylation at 0.2 to 5 uM by Western blotting assay; assay type: cell-based; method in brief: as §3
[16] = tested on: Epidermal growth factor receptor (Homo sapiens), P00533 [L858R,T790M]; test: Inhibition of EGFR L858R/T790M mutant phosphorylation in human NCI-H1975 cells at 0.2 to 5 uM by Western blotting assay; assay type: cell-based; method in brief: as §3
Mus musculus [17] = test: Toxicity in human NCI-H1975 cells xenografted STOCK-Foxn1nu/Nju nude mouse assessed as drug tolerability 10 to 50 mg/kg/day, po qd for 14 days relative to untreated control; assay type: organism-based; details: in vivo, 336 h; method in brief: as §2
Mus musculus [18] = test: Toxicity in human NCI-H1975 cells xenografted STOCK-Foxn1nu/Nju nude mouse assessed as body weight loss 10 to 50 mg/kg/day, po qd for 14 days relative to untreated control; assay type: organism-based; details: in vivo, 336 h
Method in brief: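 Body weight was tracked over 14 days of once-daily oral dosing at 10, 20 or 50 mg/kg, against 25% PEG-400 vehicle. Mice were nude (STOCK-Foxn1nu/Nju, 5–6 weeks, 20–25 g) carrying s.c. H1975 xenografts (3×10⁶ cells in PBS). Dosing started three days after implant. n = 5, mean ±SD.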

T1 sequence (P00533 whole entry): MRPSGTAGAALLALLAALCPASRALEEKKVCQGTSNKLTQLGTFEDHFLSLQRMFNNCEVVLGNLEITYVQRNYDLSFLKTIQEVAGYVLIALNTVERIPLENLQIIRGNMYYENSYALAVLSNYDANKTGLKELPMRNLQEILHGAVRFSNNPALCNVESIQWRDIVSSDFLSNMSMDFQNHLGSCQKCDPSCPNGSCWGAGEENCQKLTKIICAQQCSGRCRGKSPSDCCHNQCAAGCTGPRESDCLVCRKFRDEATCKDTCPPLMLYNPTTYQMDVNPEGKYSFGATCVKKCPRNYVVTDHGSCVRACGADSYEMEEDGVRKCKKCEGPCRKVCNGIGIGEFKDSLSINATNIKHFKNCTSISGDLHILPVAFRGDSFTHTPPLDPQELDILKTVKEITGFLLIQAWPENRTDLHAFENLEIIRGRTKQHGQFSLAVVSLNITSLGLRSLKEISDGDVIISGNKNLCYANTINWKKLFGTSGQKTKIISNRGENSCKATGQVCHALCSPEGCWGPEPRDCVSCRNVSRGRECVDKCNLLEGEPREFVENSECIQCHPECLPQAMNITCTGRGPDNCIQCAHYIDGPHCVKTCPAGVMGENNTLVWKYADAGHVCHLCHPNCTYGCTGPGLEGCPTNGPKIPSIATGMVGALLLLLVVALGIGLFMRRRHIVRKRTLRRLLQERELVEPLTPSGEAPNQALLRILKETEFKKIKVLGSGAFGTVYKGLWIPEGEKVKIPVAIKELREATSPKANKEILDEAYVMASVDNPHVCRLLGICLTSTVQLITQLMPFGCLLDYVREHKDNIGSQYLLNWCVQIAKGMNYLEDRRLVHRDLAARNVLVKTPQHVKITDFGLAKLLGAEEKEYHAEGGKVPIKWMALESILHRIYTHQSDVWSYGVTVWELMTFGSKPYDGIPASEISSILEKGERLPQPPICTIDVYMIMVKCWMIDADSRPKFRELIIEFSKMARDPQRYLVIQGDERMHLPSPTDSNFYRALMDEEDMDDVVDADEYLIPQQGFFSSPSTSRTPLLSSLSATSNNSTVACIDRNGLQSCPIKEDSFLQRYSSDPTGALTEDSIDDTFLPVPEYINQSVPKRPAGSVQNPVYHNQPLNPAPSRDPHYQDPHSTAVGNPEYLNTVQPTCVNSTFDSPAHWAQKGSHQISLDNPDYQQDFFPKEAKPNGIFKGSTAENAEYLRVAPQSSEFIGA

Structure (SMILES) | IC50 (A-431) | IC50 [1] | IC50 (NCI-H1975 [2]) | IC50 [3] | IC50 (HCC827) | IC50 [4] | IC50 (A549) | other results
C=CC(=O)Nc1cccc(Nc2nc(Nc3ccc(CN4CCOCC4)cc3)ncc2F)c1 | 444 nM | 500 nM | 609 nM | 22700 nM | 41 nM | 80.8 nM | 4460 nM | 
C=CC(=O)Nc1ccccc1Nc1nc(Nc2ccc(NC(=O)CN3CCOCC3)cc2)ncc1Cl | 104 nM | 592 nM | 128 nM | 21600 nM | 491 nM | 21.7 nM | 5110 nM | 
C=CC(=O)Nc1cccc(Nc2nc(Nc3ccc(N4CCN(C(C)=O)CC4)cc3OC)ncc2C(F)(F)F)c1 [ROCILETINIB] |  |  | 299 nM | > 40000 nM | 31 nM |  | 3240 nM | inhibition in vivo at 50 mg/kg/day (NCI-H1975 [5]): 70.2%
C=CC(=O)Nc1ccccc1Nc1nc(Nc2ccc(OCCCN3CCOCC3)cc2)ncc1Cl | 584 nM | 767 nM | 217 nM | > 40000 nM | 587 nM | 21.5 nM | 4740 nM | 
C=CC(=O)Nc1ccccc1Nc1nc(Nc2ccc(CN3CCOCC3)cc2)ncc1Cl | 112 nM | > 800 nM | 104 nM | > 40000 nM | 995 nM | 15.3 nM | 2640 nM | 
C=CC(=O)Nc1cc(Nc2nccc(-c3cn(C)c4ccccc34)n2)c(OC)cc1N(C)CCN(C)C [OSIMERTINIB] |  |  |  |  |  |  |  | inhibition in vivo at 20 mg/kg/day (NCI-H1975 [6]): 98.8%
C=CC(=O)Nc1ccccc1Nc1nc(Nc2ccc(OCCN3CCOCC3)cc2)ncc1Cl | 478 nM |  | 240 nM | > 40000 nM | 524 nM |  | 4700 nM | 
C=CC(=O)Nc1cccc(Nc2nc(Nc3ccc(OCCN4CCOCC4)cc3)ncc2Cl)c1 | 385 nM | 961 nM | 215 nM | 31500 nM | 43 nM | 94.7 nM | 5710 nM | 
C=CC(=O)Nc1cccc(Nc2nc(Nc3ccc(CN4CCOCC4)cc3)ncc2Cl)c1 | 382 nM |  | 37 nM | > 40000 nM | 44 nM |  | 4450 nM | inhibition [7]: Dose-dependent effect; inhibition (INH) [8]: Dose-dependent effect; inhibition [9]: 100%; inhibition in vivo at 10 mg/kg/day (NCI-H1975 [10]): 39%; Activity (Mus musculus [11]): Non-Toxic; inhibition (INH) [12]: Dose-dependent effect; inhibition in vivo at 50 mg/kg/day (NCI-H1975 [5]): 64.6%; inhibition (INH) [13]: Dose-dependent effect; TGI (NCI-H1975 [14]): Dose-dependent effect; inhibition [15]: Dose-dependent effect; inhibition [16]: Dose-dependent effect; inhibition in vivo at 20 mg/kg/day (NCI-H1975 [6]): 45.3%; Activity (Mus musculus [17]): Non-Toxic; Activity (Mus musculus [18]): < 5%
C=CC(=O)Nc1cccc(Nc2nc(Nc3ccc(OCCN4CCOCC4)c(Cl)c3)ncc2Cl)c1 | 870 nM | > 1000 nM | 500 nM | 22400 nM | 57 nM | > 100 nM | 14000 nM | 
C=CC(=O)Nc1ccccc1Nc1nc(Nc2ccc(OCC(=O)N3CCOCC3)cc2)ncc1Cl | 42 nM | 143 nM | 132 nM | 39500 nM | 418 nM | 24.8 nM | 2650 nM | 
C=CC(=O)Nc1cccc(Nc2nc(Nc3ccc(CN4CCOCC4)cc3OC)ncc2Cl)c1 | 2060 nM | > 500 nM | 287 nM | 28800 nM | 52 nM | 17 nM | 16600 nM | 
C=CC(=O)Nc1cccc(Nc2nc(Nc3ccc(CC(=O)N4CCOCC4)cc3)ncc2Cl)c1 | 760 nM | < 500 nM | 256 nM | 22000 nM | 58 nM | 96.6 nM | 1660 nM | 
C=CC(=O)Nc1cccc(Oc2nc(Nc3ccc(CC(=O)N4CCOCC4)cc3)ncc2Cl)c1 | 2190 nM | 996 nM | 296 nM | > 40000 nM | 48 nM | 101 nM | 2940 nM | 
